Experimental data from different studies.
Compare with care: the assays were run in different laboratories.
Target: Protein kinase C zeta type (PRKCZ, Homo sapiens, UniProt Q05513)
Residues used in one study (Q05513 1-592): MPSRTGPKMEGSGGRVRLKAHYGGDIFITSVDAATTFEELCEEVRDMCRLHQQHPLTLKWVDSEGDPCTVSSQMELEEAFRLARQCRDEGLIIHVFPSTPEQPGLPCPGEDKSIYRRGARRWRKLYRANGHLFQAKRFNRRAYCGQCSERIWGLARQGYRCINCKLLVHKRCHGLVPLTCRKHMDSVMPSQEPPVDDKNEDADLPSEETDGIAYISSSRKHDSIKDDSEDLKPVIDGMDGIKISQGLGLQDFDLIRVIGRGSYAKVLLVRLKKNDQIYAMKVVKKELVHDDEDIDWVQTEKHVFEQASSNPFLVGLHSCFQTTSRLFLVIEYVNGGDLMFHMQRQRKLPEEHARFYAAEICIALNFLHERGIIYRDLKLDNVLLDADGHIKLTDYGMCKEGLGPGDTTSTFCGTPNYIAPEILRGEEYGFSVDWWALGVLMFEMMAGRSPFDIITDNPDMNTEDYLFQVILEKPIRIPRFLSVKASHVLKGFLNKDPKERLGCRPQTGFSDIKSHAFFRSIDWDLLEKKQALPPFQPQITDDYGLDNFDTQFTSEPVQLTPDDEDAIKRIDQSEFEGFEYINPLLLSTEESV

Structure (SMILES) | assay | setting | endpoint | value
O=C(Nc1cnn(-c2csc(C(=O)NC3COC3)c2)c1)Nc1ccccc1Cl | enzyme activity, inhibitor | 5 µM | remaining activity | 105%
Nc1nc(NC2CCCCC2)sc1C(=O)c1ccccc1 | enzyme activity, inhibitor | 10 µM | remaining activity | 83%
Cc1cc(NC(=O)c2cccc3cc(-c4cccc5[nH]nc(N)c45)ccc23)ccc1F | enzyme activity, inhibitor | 0.1 µM | activity vs control | 99%
Cn1c2c(c3ccc(Cl)c(Cl)c31)C(C#N)C1(CCOCC1)NC2=O (centres unmarked) | thermal stability, DSF | 10 µM | ΔTm | -0.2 °C
COc1cc(-c2cc(-c3ccc(N4CCNCC4)cc3)cnc2C)cc(OC)c1OC | enzyme activity, inhibitor | 1 µM | inhibition | 3%
Cc1sc(C(=O)NC2COC2)cc1-n1cc(NC(=O)Nc2c(F)cccc2Cl)cn1 | enzyme activity, inhibitor | 10 µM | remaining activity | 104%
CC(C)c1ccc(NC(=O)c2cccs2)c(-c2nc3ccccc3[nH]c2=O)c1 | enzyme activity, inhibitor | 1 µM | activity vs control | 97%
CCCCNc1ncc2c(-c3ccc(F)cc3)nn(C[C@H]3CC[C@H](N)CC3)c2n1 | target engagement in cells, inhibitor, chemoproteomics | 20 mM | inhibition | -19.6%
Cn1c2c(c3ccccc31)C(C#N)C(C)(C)NC2=O (centres unmarked) | thermal stability, DSF | 10 µM | ΔTm | -0.3 °C
Cc1ccc(Nc2nccc(N(C)c3ccc4c(C)n(C)nc4c3)n2)cc1S(N)(=O)=O | enzyme activity, inhibitor | 10 µM | inhibition | -2%
COc1cc2ncnc(Nc3ccc(Oc4ccccc4)cc3C)c2cc1OC | enzyme activity, inhibitor | 1 µM | inhibition | 3%
Cc1ccc(C(=O)NCc2ccsc2)cc1C#Cc1cn(C(C)C)c2ncnc(N)c12 | enzyme activity, inhibitor | 1 µM | activity vs control | 111%
COc1cc(Nc2cnc(C#N)c(O[C@H](C)CN(C)C)n2)ncc1-c1cnn(C)c1 | enzyme activity, inhibitor, radiometric | 10 µM | remaining activity | 79%
Cn1c2c(c3ccc(Cl)c(Cl)c31)C(C#N)C1(CCNCC1)NC2=O (racemic) | thermal stability, DSF | 10 µM | ΔTm | 0.9 °C
Cn1c(=O)n(-c2ccc(C(C)(C)C#N)cc2)c2c3cc(-c4cnc5ccccc5c4)ccc3ncc21 | enzyme activity, inhibitor | 10 µM | remaining activity | 123%
COc1cccc2c(NCc3ccccc3)nc(-n3c(N)nc4ccccc43)nc12 | target engagement in cells, inhibitor, chemoproteomics | 20 mM | inhibition | 19.7%
O=C1Nc2ccc(Cl)cc2C1=Cc1cc(Cl)c(O)c(Cl)c1 | cell-free assay | 0.5 µM | remaining signal | 95.3%
CNC(=O)c1cc(Oc2ccc(NC(=O)Nc3ccc(Cl)c(C(F)(F)F)c3)cc2)ccn1 | enzyme activity, inhibitor | 10 µM | inhibition | -5%
CC(C)(O)[C@H]1CC[C@H](Nc2ccc3ncc(-c4cccc(C(F)(F)F)c4)n3n2)CC1 | enzyme activity, inhibitor | 1 µM | remaining activity | 98%
FC(F)c1nc2ccccc2n1-c1nc(N2CCOCC2)nc(N2CCOCC2)n1 | enzyme activity, inhibitor | 10 µM | remaining activity | 87%
Nc1nc(Nc2ccccc2)sc1C(=O)c1c(F)cccc1F | enzyme activity, inhibitor | 10 µM | remaining activity | 83%
CC(C)(C)c1nc2c(s1)c1nc(N)ncc1c1ccc(NS(=O)(=O)c3c(F)cccc3F)c(F)c12 | enzyme activity, inhibitor, radiometric | 1 µM | remaining activity | 107%
Cn1c2c(Cl)c(Cl)ccc2c2cc(N)[nH]c(=O)c21 | thermal stability, DSF | 10 µM | ΔTm | 0.1 °C
CCCOc1ccc(OC)c(F)c1C(=O)c1ccc(C(=O)N[C@@H]2CNC[C@H]2NC(=O)c2ccc3[nH]ncc3c2)cc1 | enzyme activity, inhibitor | 10 µM | remaining activity | 60%
COc1cc(/C=C/C(=O)CC(=O)/C=C/c2ccc(O)c(OC)c2)ccc1O | enzyme activity, inhibitor | 1 µM | activity vs control | 94%
CN1CCC2(CC1)NC(=O)c1c(c3ccc(Cl)c(Cl)c3n1C)C2C#N (racemic) | thermal stability, DSF | 10 µM | ΔTm | 0 °C
